≈ marks a conversion by molar mass, not a printed value. Calls of active or inactive are those of the source. No cut-off for these calls is given here.
Columns and labels:
[1] = molecular target: DNA gyrase (Staphylococcus aureus, UniProt P0A0K8+P20831); experiment: Inhibition of Staphylococcus aureus DNA gyrase using relaxed pBR322 as substrate by gel electrophoresis; type: protein-complex assay
[2] = test system: Staphylococcus aureus; experiment: Antibacterial activity against Staphylococcus aureus D83N by CLSI based agar dilution method; type: functional
[3] = test system: K562; experiment: Growth inhibition of human K562 cells incubated for 48 hrs by sulforhodamine B assay; type: functional
[4] = test system: Staphylococcus aureus; experiment: Antibacterial activity against Staphylococcus aureus ATCC 29213 by CLSI based agar dilution method; type: functional
[5] = test system: Staphylococcus aureus; experiment: Antibacterial activity against Staphylococcus aureus USA300 by CLSI based agar dilution method; type: functional
[6] = test system: Staphylococcus aureus; experiment: Antibacterial activity against Staphylococcus aureus 3527 by CLSI based agar dilution method; type: functional
[7] = molecular target: Topoisomerase IV (Staphylococcus aureus, UniProt P0C1S7+P0C1U9); experiment: (§1) Inhibition of Staphylococcus aureus topoisomerase-4 assessed as reduction in decatenation of kinetoplast DNA agarose gel electrophoresis method; type: protein-complex assay
[8] = molecular target: T1, DNA gyrase (Staphylococcus aureus) (UniProt P0A0K8+P20831); experiment: Inhibition of Staphylococcus aureus DNA gyrase assessed as single-strand break at 20 uM using relaxed pBR322 as substrate by ethidium bromide-based gel electrophoresis; type: protein-complex assay
In short: (§2)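 S. aureus gyrase-mediated DNA cleavage: compound was incubated with enzyme and DNA, and products were resolved on an ethidium-stained gel into negatively supercoiled, nicked (single-strand break) and linear (double-strand break) forms. Lane fluorescence was corrected for differential band emission. Percent of each form was calculated, and enzyme-only cleavage was subtracted. Concentrations spanned 0.1 nM–200 μM, with a 20 μM single-point screen. Results are mean ± SD or range.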

[9] = molecular target: T1, DNA gyrase (Staphylococcus aureus); experiment: Inhibition of Staphylococcus aureus DNA gyrase assessed as double-strand break at 20 uM using relaxed pBR322 as substrate by ethidium bromide-based gel electrophoresis; type: protein-complex assay; in short: as §2
[10] = Growth inhibition of human K/VP.5 cells incubated for 48 hrs by sulforhodamine B assay; type: functional
[11] = molecular target: Voltage-gated inwardly rectifying potassium channel KCNH2 (Homo sapiens, UniProt Q12809); experiment: Inhibition of human ERG; conditions: human
[12] = molecular target: DNA topoisomerase 2-alpha (Homo sapiens, UniProt P11388); experiment: Inhibition of human topoisomerase 2alpha
In short: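 Human topoisomerase IIα decatenation activity was tested at a single concentration of 100 μM and reported as percent inhibition.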

[13] = molecular target: Topoisomerase IV (Staphylococcus aureus, UniProt P0C1U9+P0C1S7); experiment: as §1; type: protein-complex assay
[14] = molecular target: T1, DNA gyrase (Staphylococcus aureus); experiment: Inhibition of Staphylococcus aureus DNA gyrase assessed as double-strand break at 100 to 200 uM using relaxed pBR322 as substrate by ethidium bromide-based gel electrophoresis; type: protein-complex assay; conditions: dose microM 100-200; in short: as §2
[15] = molecular target: T1, DNA gyrase (Staphylococcus aureus); experiment: Inhibition of Staphylococcus aureus DNA gyrase assessed as single-strand break at 100 to 200 uM using relaxed pBR322 as substrate by ethidium bromide-based gel electrophoresis; type: protein-complex assay; conditions: dose microM 100-200; in short: as §2
[16] = molecular target: T1, DNA gyrase (Staphylococcus aureus); experiment: Inhibition of Staphylococcus aureus DNA gyrase assessed as double-strand break at 100 uM using relaxed pBR322 as substrate by ethidium bromide-based gel electrophoresis; type: protein-complex assay
In short: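 Gyrase-mediated DNA cleavage reactions with test agent across 0.1–100 μM. Products were resolved on ethidium-stained gels into negatively supercoiled, nicked and linear forms. DSBs were taken as percent of total lane fluorescence in the linear band, correcting for the different emission of supercoiled versus linear and nicked DNA. Cleavage in enzyme-only controls was subtracted.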

Chain of Voltage-gated inwardly rectifying potassium channel KCNH2 (Q12809 whole entry): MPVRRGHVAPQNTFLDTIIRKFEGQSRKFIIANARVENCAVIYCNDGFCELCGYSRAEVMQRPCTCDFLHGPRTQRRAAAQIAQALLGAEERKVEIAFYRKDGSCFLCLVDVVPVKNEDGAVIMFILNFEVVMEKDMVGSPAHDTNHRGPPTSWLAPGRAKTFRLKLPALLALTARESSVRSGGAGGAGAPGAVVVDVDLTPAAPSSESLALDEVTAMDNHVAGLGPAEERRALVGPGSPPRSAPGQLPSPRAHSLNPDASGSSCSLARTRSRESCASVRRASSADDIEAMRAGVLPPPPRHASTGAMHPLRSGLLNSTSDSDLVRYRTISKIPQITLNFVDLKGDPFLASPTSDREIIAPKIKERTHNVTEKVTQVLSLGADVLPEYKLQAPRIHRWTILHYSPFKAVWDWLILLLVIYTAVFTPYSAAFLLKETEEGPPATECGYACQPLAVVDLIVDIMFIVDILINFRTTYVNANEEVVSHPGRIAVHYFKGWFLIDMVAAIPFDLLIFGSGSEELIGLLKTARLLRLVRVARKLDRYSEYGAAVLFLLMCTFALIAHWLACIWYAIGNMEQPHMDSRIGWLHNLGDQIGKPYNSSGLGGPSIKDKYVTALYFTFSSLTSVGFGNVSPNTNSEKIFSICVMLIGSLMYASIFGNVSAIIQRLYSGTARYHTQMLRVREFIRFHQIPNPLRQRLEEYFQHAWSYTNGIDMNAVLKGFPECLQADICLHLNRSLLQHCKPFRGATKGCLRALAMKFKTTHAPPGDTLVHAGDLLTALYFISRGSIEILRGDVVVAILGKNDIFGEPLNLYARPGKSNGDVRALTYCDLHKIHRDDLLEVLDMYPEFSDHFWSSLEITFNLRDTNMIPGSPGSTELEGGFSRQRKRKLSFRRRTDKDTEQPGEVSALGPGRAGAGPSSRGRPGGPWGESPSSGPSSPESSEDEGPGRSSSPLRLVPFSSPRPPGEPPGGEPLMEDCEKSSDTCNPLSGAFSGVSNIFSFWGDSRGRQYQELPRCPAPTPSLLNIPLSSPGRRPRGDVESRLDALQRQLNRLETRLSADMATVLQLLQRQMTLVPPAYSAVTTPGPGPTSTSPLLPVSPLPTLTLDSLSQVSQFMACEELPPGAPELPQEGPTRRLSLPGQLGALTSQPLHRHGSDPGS
Chain of DNA topoisomerase 2-alpha (P11388 whole entry): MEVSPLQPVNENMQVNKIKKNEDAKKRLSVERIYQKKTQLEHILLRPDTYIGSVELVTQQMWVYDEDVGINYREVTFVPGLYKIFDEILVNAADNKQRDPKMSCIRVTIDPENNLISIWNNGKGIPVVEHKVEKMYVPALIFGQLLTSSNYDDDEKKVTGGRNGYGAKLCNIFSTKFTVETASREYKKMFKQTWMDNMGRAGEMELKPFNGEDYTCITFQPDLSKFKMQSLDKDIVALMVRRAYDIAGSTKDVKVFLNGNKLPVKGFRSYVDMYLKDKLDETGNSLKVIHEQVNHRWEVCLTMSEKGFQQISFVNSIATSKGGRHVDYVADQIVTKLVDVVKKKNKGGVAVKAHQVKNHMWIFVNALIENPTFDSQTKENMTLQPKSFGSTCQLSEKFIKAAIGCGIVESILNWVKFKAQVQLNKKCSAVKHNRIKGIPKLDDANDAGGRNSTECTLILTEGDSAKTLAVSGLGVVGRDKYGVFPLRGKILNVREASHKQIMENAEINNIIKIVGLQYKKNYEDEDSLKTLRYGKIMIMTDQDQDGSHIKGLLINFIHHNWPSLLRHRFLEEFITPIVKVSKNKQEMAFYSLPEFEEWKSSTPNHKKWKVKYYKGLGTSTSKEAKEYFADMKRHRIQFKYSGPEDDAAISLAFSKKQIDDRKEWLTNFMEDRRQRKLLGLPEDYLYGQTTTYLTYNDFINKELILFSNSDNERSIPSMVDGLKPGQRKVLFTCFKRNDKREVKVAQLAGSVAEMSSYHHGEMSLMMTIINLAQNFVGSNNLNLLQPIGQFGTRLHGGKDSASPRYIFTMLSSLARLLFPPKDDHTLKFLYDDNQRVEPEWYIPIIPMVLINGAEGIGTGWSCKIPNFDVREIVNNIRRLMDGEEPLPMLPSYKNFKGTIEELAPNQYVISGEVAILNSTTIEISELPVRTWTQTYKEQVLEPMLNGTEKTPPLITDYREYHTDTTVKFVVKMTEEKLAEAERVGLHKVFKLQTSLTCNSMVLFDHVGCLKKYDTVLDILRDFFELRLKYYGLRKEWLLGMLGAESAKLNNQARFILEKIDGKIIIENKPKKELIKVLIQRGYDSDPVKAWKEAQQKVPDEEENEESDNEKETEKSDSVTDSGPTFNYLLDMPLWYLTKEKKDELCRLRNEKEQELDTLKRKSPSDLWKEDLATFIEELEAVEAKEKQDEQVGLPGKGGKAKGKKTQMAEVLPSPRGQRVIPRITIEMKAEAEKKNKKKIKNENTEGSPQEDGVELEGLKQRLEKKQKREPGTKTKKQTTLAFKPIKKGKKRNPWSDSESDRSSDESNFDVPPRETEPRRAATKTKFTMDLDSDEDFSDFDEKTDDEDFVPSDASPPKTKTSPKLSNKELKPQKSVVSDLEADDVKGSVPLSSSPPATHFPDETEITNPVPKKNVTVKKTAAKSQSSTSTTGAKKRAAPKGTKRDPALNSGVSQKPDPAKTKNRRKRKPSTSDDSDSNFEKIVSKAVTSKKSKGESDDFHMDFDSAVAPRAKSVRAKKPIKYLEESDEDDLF

inhibition [14] | inhibition [15] | inhibition [16] | Compound | IC50 [1] | MIC [2] | INH [3] | MIC [4] | MIC [5] | MIC [6] | IC50 [7] | inhibition [8] | inhibition [9] | INH [10] | INH [11] | inhibition (INH) [12] | IC50 [13]
– | – | – | COc1ccc2nccc(CC[C@H]3OC[C@H](NC(=O)c4ccc(C(F)(F)F)cc4)CO3)c2c1 | 1100 nM | > 64 µg/mL | 6.8 µM | 0.25 µg/mL (≈ 0.543 µM) | ≤ 0.5 µg/mL | ≤ 0.5 µg/mL | > 200000 nM | Active | inactive | 8.9 µM | > 30 µM | Not Active | –
– | – | – | COc1ccc2nccc(CC[C@H]3OC[C@H](NC(=O)C4COc5ccccc5C4)CO3)c2c1 (some centres undefined) | – | > 64 µg/mL | – | > 64 µg/mL | > 64 µg/mL | > 64 µg/mL | – | – | – | – | – | – | –
– | – | – | COc1ccc2nccc(CC[C@H]3OC[C@H](NC(=O)C4CCNCC4)CO3)c2c1 | – | > 64 µg/mL | – | > 64 µg/mL | > 64 µg/mL | > 64 µg/mL | – | – | – | – | – | – | –
– | – | – | COc1ccc2nccc(CC[C@H]3OC[C@H](NC(=O)c4ccc5c(c4)NC(=O)CO5)CO3)c2c1 | 60 nM | > 64 µg/mL | >200 µM | 0.25 µg/mL (≈ 0.539 µM) | 0.25 µg/mL (≈ 0.539 µM) | 0.5 µg/mL (≈ 1.08 µM) | 890 nM | – | – | >200 µM | – | – | –
– | – | – | COc1ccc2nccc(CC[C@H]3OC[C@H](NC(=O)c4ccc(F)cc4)CO3)c2c1 | – | > 256 µg/mL | – | > 256 µg/mL | > 256 µg/mL | > 256 µg/mL | – | – | – | – | – | – | –
– | – | – | COc1ccc2nccc(CC[C@H]3OC[C@H](NC(=O)c4ccc(Cl)cc4)CO3)c2c1 | 610 nM | > 32 µg/mL | 10 µM | 1 µg/mL (≈ 2.34 µM) | 1 µg/mL (≈ 2.34 µM) | 2 µg/mL (≈ 4.68 µM) | – | Active | inactive | 11 µM | 11 µM | Not Active | Not Active
– | – | – | COc1ccc2nccc(CC[C@H]3OC[C@H](NC(=O)c4ccc(C(C)(C)C)cc4)CO3)c2c1 | 1300 nM | 2 µg/mL (≈ 4.46 µM) | 8.4 µM | 0.25 µg/mL (≈ 0.557 µM) | 1 µg/mL (≈ 2.23 µM) | 1 µg/mL (≈ 2.23 µM) | > 200000 nM | Active | inactive | 8.8 µM | 5.2 µM | Not Active | –
– | – | – | COc1ccc2nccc(CC[C@H]3OC[C@H](NC(=O)C4CCN(C)CC4)CO3)c2c1 | – | > 64 µg/mL | – | > 64 µg/mL | > 64 µg/mL | > 64 µg/mL | – | – | – | – | – | – | –
– | – | – | COc1ccc2nccc(CC[C@H]3OC[C@H](NC(=O)c4ccc(C#N)cc4)CO3)c2c1 | – | – | – | > 8 µg/mL | > 8 µg/mL | – | – | – | – | – | – | – | –
– | – | – | COc1ccc2nccc(CC[C@H]3OC[C@H](NC(=O)c4ccc5c(n4)NC(=O)CS5)CO3)c2c1 | 170 nM | > 64 µg/mL | >200 µM | 0.06 µg/mL (≈ 0.125 µM) | 0.03 µg/mL (≈ 0.0624 µM) | 0.03 µg/mL (≈ 0.0624 µM) | 300 nM | – | – | >200 µM | > 3 µM | – | –
inactive | Active | – | O=c1ccc2ncc(=O)n3c2n1C[C@H]3CN1CCC(NCc2cc3c(cn2)OCCC3)CC1 | – | – | – | – | – | – | – | – | – | – | – | – | –
– | – | Active | O=C(O)c1cn(C2CC2)c2cc(N3CCNCC3)c(F)cc2c1=O | – | – | – | – | – | – | – | – | – | – | – | – | –
– | – | – | COc1ccc2nccc(CC[C@H]3OC[C@H](NC(=O)C4CCCCC4)CO3)c2c1 | – | 32 µg/mL (≈ 80.3 µM) | – | 8 µg/mL (≈ 20.1 µM) | 8 µg/mL (≈ 20.1 µM) | 8 µg/mL (≈ 20.1 µM) | – | – | – | – | – | – | –
– | – | – | COc1ccc2nccc(CC[C@H]3OC[C@H](NC(=O)c4ccccc4)CO3)c2c1 | – | > 256 µg/mL | – | 8 µg/mL (≈ 20.4 µM) | 8 µg/mL (≈ 20.4 µM) | 4 µg/mL (≈ 10.2 µM) | – | – | – | – | – | – | –
– | – | – | COc1ccc2nccc(CC[C@H]3OC[C@H](NC(=O)c4ccc5c(n4)NC(=O)CO5)CO3)c2c1 | 40 nM | > 64 µg/mL | >200 µM | 0.125 µg/mL (≈ 0.269 µM) | 0.125 µg/mL (≈ 0.269 µM) | 0.125 µg/mL (≈ 0.269 µM) | 190 nM | – | – | >200 µM | > 12 µM | – | –
– | – | – | COc1ccc2nccc(CC[C@H]3OC[C@H](NC(=O)C4(C)CCCCC4)CO3)c2c1 | – | > 64 µg/mL | – | > 64 µg/mL | > 64 µg/mL | > 64 µg/mL | – | – | – | – | – | – | –
– | – | – | COc1ccc2nccc(CC[C@H]3OC[C@H](NC(=O)[C@H]4CC[C@@H](N)CC4)CO3)c2c1 | – | > 64 µg/mL | – | > 64 µg/mL | > 64 µg/mL | > 64 µg/mL | – | – | – | – | – | – | –
